Assay results: ChEMBL document CHEMBL1949524, “Chiral indolo[3,2-f][3]benzazecine-type dopamine receptor antagonists: synthesis and activity of racemic and enantiopure derivatives” (J Med Chem, 2011)
Calls of active or inactive are those of the source. No cut-off for these calls is given here.

Key:
[1] = molecular target: T1, D(1A) dopamine receptor (Homo sapiens, UniProt P21728); test: Displacement of [3H]SCH23390 from human dopamine D1 receptor expressed in human HEK293 cells; format: cell-based
T1 sequence (P21728 whole entry): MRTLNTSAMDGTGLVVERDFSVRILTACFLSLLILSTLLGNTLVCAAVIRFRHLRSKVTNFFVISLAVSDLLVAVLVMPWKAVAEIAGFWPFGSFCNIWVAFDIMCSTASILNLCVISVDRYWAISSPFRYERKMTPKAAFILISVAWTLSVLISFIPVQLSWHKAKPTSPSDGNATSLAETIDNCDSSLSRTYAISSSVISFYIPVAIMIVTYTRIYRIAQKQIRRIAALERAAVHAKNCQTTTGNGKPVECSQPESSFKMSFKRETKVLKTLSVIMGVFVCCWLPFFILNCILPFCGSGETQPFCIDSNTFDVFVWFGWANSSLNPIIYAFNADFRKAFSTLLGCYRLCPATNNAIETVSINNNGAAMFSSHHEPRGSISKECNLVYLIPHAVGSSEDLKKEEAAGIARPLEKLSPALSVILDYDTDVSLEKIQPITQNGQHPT
Outline: (§1)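 Radioligand binding at human receptors, with Ki as the read-out. Ki is the mean (±SEM) of two to three experiments, each run in triplicate.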

[2] = molecular target: T2, D(2) dopamine receptor (Homo sapiens, UniProt P14416); test: Displacement of [3H]spiperone from human dopamine D2L receptor expressed in human HEK293 cells; format: cell-based; outline: as §1
T2 sequence (P14416 whole entry): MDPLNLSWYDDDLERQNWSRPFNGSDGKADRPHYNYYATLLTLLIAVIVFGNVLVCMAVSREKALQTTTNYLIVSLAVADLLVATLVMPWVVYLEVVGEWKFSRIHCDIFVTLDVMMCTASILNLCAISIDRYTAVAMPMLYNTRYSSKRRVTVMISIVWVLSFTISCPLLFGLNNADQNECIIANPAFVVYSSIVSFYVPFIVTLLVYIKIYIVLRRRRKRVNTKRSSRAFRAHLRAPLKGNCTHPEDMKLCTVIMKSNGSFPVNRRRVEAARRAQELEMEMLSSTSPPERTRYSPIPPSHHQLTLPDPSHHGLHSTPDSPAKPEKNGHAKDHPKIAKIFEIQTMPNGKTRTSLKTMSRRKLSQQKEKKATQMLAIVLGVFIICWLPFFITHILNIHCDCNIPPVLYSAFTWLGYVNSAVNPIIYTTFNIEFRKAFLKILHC

[3] = molecular target: D(3) dopamine receptor (Homo sapiens, UniProt P35462); test: Displacement of [3H]spiperone from human dopamine D3 receptor expressed in human HEK293 cells; format: cell-based; outline: as §1
D(3) dopamine receptor, sequence (P35462 whole entry): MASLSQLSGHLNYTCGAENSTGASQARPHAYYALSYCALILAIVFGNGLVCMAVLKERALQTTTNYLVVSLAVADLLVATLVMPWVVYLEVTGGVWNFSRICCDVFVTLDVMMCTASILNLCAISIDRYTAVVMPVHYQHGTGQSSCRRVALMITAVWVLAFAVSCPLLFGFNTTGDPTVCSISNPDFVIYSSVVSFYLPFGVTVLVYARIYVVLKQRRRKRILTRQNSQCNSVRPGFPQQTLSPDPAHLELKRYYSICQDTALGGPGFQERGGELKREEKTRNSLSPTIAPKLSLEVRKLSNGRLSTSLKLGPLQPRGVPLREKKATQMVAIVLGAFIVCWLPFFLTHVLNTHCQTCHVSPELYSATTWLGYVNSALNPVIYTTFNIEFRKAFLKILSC

[4] = molecular target: T3, D(4) dopamine receptor (Homo sapiens, UniProt P21917); test: Displacement of [3H]spiperone from human dopamine D4.4 receptor expressed in CHO cells; format: cell-based; outline: as §1
T3 sequence (P21917 whole entry): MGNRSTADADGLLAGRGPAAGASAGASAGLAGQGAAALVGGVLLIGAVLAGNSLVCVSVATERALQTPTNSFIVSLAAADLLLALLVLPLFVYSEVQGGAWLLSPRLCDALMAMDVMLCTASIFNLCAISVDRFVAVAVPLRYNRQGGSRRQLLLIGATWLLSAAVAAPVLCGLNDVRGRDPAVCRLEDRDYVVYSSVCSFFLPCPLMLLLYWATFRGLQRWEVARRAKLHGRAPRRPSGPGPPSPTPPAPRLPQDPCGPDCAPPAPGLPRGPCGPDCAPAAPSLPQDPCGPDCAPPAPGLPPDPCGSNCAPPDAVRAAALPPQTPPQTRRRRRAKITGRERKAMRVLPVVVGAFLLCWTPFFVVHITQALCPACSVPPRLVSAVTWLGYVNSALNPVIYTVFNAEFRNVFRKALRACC

[5] = molecular target: D(1B) dopamine receptor (Homo sapiens, UniProt P21918); test: Displacement of [3H]SCH23390 from human dopamine D5 receptor expressed in human HEK293 cells; format: cell-based; outline: as §1
D(1B) dopamine receptor, sequence (P21918 whole entry): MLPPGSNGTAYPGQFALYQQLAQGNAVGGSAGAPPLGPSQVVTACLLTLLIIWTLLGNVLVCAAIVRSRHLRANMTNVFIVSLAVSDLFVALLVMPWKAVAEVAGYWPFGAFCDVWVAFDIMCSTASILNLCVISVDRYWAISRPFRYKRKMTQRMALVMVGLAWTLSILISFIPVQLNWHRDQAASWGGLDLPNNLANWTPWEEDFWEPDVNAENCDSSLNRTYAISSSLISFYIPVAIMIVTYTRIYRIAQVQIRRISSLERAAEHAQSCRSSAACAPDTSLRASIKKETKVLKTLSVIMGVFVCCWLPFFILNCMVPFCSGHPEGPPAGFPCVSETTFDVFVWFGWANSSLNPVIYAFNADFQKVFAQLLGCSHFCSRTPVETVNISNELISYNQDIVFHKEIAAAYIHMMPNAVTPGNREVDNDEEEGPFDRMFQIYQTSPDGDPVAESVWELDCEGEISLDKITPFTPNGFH

[6] = molecular target: T1, D(1A) dopamine receptor; test: Antagonist activity at human dopamine D1 receptor expressed in HEK293 cells assessed as inhibition of SKF38393-induced Ca2+ influx by fluorescence analysis; format: functional, cell-based
Outline: (§2)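 HEK293 cells stably expressing the relevant dopamine receptor were loaded with a fluorescent dye and preincubated with rising concentrations of test compound. Agonist was then added: SKF 38393 for D1, quinpirole for D2. Ca2+-induced fluorescence was read on a microplate reader.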

[7] = molecular target: T2, D(2) dopamine receptor; test: Antagonist activity at human dopamine D2L receptor expressed in HEK293 cells assessed inhibition of as quinpirole-induced Ca2+ influx by fluorescence analysis; format: functional, cell-based; outline: as §2

Structure (SMILES)	Ki [1]	Ki [2]	Ki [3]	Ki [4]	Ki [5]	inhibition [6]	inhibition [7]
CN1CCc2ccccc2Cc2[nH]c3ccccc3c2C[C@@H]1CO	10.3 nM	268 nM	681 nM	408 nM	11.4 nM	Active	Active
CN1CCc2ccccc2Cc2[nH]c3ccccc3c2C[C@H]1CO	114 nM	2920 nM	4680 nM	4860 nM	91.4 nM	Active	Active
CN1CCc2ccccc2Cc2[nH]c3ccccc3c2CC1C(=O)O (racemic)	> 10000 nM	> 10000 nM	> 10000 nM	> 10000 nM	657 nM	Active	Active
C[C@@H]1Cc2c([nH]c3ccccc23)Cc2ccccc2CCN1C	640 nM	> 10000 nM	> 10000 nM	> 10000 nM	389 nM	Active	Active
C[C@H]1Cc2c([nH]c3ccccc23)Cc2ccccc2CCN1C	6.1 nM	85.3 nM	304 nM	64.1 nM	4.4 nM	Active	Active
